From ChEMBL document CHEMBL4011639, “Discovery of Novel Nucleotide Prodrugs with Improved Potency Against HCV Variants Carrying NS5B S282T Mutation” (J Med Chem, 2017) come the findings set out here.

In data set [1] the target is Adenosine 5'-monophosphoramidase HINT1 (Homo sapiens, UniProt P49773). Put plainly: Drug metabolism in human HuH7 cells assessed as HINT1-mediated ((2R,3R,4R,5R)-5-(4-butyramido-2-oxopyrimidin-1(2H)-yl)-4-fluoro-3-hydroxy-4-methyltetrahydrofuran-2-yl)methyl dihydrogen phosphate metabolite formation at 50 uM after 48 hrs by LC/MS/MS analysis. Format: ADME, cell-based. Summed up:
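Huh-7 cells plated at 0.35 million/mL in DMEM with 10% FBS (about 1 million per well at dosing) and grown 18 h. At each time point cells were washed with cold saline and lysed in methanol with internal standard. Semiquantified by LC/MS/MS MRM as Δ mean peak-area ratio relative to t0.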

A short description of data set [2]: Acute toxicity in ICR mouse administered as a single dose via oral gavage and observed over 14 days. Conditions: in vivo.

Structures are written as SMILES.

Chain of Adenosine 5'-monophosphoramidase HINT1 (P49773 whole entry): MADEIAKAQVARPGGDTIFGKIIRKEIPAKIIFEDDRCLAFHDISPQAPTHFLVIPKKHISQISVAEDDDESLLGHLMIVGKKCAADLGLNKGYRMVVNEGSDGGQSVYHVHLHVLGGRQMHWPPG

In the case of `CCCC(=O)Nc1ccn([C@@H]2O[C@H](CO[P@@](=O)(N[C@@H](C)C(=O)OC(C)C)Oc3ccccc3)[C@@H](O)[C@@]2(C)F)c(=O)n1`, the Drug metabolism result in data set [1] is recorded as “Metabolite_Notdetected”. Also, the NOAEL (as a rule, the highest tested level that showed no adverse finding) at 336 h in data set [2] was more than 1800 mg/kg.
